One assay has as its system HeLa. Briefly: Cytotoxicity against human HeLa cells assessed as reduction in cell viability by SRB assay. The format is functional, cell-based. In short, it runs like this: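 HeLa human cervical carcinoma cells; cell growth read by sulforhodamine B (SRB) method; IC50 values reported.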
Background: In SRB staining, fixed cells bind dye roughly in proportion to their protein.

Another assay deals with HL-60. As to the kind of experiment: Cytotoxicity against human HL60 cells assessed as reduction in cell viability by MTT assay. Type of assay: functional, cell-based. The method, boiled down:
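HL-60 human promyelocytic leukemia cells; viability read by MTT method; IC50 values reported.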
On the technique in general: Formazan colour is commonly taken as a measure of viable cells.

Structures can show the parent of a compound that is named as a salt.

A word on the IC50: it is the midpoint of a concentration-inhibition curve. Take `COc1cccc2c1O[C@]1(C(=O)N3O[C@H]4[C@H](O)C=C[C@@H](O)[C@@]4(O)C[C@@]3(SC)C(=O)N1C)[C@@H]2SC`: the IC50 with HeLa and with HL-60 was greater than 30000 nM each time.
For `COc1ccc2c(c1OC)O[C@]13C(=O)N4O[C@H]5[C@H](O)C=C[C@@H](O)[C@@]5(O)C[C@@]4(SSS[C@H]21)C(=O)N3C`, the IC50 in the assay with HeLa was determined as 300 nM; with HL-60, 1200 nM.
In the same order, the values of `COc1ccc2c(c1OC)O[C@]1(C(=O)N3O[C@H]4[C@H](O)C=C[C@@H](Cl)[C@@]4(O)C[C@@]3(SC)C(=O)N1C)[C@@H]2SC` are greater than 30000 nM and greater than 30000 nM.
In the same order, the values of `COc1ccc2c(c1OC)O[C@]13C(=O)N4O[C@H]5[C@H](O)C=C[C@@H](O)[C@@]5(O)C[C@@]4(SS[C@H]21)C(=O)N3C` are 3900 nM and 1600 nM.
Consider `COc1ccc2c(c1OC)O[C@]1(C(=O)N3O[C@H]4[C@H](O)C=C[C@@H](O)[C@@]4(O)C[C@@]3(SC)C(=O)N1C)[C@@H]2SC`, for which the 50% inhibitory concentration (IC50) in the assay on HeLa and with HL-60 was greater than 30000 nM in each case.
As to `COc1ccc2c(c1OC)O[C@]13C(=O)N4O[C@H]5[C@H](O)C=C[C@@H](Cl)[C@@]5(O)C[C@@]4(SS[C@H]21)C(=O)N3C`, the concentration for half-maximal inhibition (IC50) in the assay with HeLa was determined as 500 nM; in the assay on HL-60, 100 nM.
For `COc1cccc2c1C(=O)c1c(O)c3c(c(O)c1C2=O)C[C@@](O)(C(=O)CO)C[C@@H]3O[C@H]1C[C@H](N)[C@H](O)[C@H](C)O1` [DOXORUBICIN HYDROCHLORIDE], in the assay with HeLa, the IC50 was found to be 500 nM.
